Source: ChEMBL document CHEMBL1136261, “Novel inhibitors of neuronal nitric oxide synthase with potent antioxidant properties” (Bioorg Med Chem Lett, 2003)

Assays:
[1] = target: T1, Nitric oxide synthase 3 (Bos taurus) (UniProt P29473); assay: Selectivity ratio for inhibition of Endothelial Nitric oxide synthase to that of Neuronal Nitric oxide synthase in rat
T1 sequence (whole entry): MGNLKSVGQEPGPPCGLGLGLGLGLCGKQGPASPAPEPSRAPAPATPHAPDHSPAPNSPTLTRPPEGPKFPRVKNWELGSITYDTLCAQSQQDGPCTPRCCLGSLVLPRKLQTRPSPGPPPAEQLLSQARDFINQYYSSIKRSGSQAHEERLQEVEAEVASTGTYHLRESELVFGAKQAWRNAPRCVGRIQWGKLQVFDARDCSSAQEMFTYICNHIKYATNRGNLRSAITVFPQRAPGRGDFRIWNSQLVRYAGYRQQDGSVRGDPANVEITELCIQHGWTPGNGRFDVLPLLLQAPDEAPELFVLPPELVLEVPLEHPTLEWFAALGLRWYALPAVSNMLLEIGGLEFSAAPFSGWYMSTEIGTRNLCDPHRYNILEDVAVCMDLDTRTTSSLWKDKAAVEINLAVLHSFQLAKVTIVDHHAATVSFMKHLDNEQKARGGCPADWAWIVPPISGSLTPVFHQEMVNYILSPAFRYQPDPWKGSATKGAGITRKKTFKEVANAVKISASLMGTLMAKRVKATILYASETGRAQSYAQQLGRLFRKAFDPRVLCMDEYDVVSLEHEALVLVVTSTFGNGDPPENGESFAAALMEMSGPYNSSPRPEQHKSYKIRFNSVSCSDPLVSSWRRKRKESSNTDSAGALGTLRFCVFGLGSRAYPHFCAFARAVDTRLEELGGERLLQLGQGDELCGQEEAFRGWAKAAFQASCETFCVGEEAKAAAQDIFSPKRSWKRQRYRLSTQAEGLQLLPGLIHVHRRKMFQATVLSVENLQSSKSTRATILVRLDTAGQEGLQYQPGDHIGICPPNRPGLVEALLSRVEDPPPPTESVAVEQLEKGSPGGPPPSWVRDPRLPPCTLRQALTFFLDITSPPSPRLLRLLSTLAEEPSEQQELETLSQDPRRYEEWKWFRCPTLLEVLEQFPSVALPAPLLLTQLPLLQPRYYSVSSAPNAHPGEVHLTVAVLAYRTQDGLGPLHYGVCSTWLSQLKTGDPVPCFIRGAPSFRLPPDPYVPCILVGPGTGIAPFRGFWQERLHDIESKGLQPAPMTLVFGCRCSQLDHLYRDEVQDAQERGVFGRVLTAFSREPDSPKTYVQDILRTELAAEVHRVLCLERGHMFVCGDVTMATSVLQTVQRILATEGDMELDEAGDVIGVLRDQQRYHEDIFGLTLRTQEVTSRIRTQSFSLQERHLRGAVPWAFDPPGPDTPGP
Outline: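 Ratio of inhibitory activity on the two constitutive NOS isoforms, eNOS and nNOS. Inhibition on each isoform was measured as the effect on NOS conversion of [3H]L-arginine to [3H]L-citrulline.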

[2] = target: T2, Nitric oxide synthase 1 (Rattus norvegicus, UniProt P29476); assay: Inhibitory concentration tested against neuronal nitric oxide synthase (nNOS ) from rat cerebellum; type: tissue-based
T2 sequence (P29476 whole entry): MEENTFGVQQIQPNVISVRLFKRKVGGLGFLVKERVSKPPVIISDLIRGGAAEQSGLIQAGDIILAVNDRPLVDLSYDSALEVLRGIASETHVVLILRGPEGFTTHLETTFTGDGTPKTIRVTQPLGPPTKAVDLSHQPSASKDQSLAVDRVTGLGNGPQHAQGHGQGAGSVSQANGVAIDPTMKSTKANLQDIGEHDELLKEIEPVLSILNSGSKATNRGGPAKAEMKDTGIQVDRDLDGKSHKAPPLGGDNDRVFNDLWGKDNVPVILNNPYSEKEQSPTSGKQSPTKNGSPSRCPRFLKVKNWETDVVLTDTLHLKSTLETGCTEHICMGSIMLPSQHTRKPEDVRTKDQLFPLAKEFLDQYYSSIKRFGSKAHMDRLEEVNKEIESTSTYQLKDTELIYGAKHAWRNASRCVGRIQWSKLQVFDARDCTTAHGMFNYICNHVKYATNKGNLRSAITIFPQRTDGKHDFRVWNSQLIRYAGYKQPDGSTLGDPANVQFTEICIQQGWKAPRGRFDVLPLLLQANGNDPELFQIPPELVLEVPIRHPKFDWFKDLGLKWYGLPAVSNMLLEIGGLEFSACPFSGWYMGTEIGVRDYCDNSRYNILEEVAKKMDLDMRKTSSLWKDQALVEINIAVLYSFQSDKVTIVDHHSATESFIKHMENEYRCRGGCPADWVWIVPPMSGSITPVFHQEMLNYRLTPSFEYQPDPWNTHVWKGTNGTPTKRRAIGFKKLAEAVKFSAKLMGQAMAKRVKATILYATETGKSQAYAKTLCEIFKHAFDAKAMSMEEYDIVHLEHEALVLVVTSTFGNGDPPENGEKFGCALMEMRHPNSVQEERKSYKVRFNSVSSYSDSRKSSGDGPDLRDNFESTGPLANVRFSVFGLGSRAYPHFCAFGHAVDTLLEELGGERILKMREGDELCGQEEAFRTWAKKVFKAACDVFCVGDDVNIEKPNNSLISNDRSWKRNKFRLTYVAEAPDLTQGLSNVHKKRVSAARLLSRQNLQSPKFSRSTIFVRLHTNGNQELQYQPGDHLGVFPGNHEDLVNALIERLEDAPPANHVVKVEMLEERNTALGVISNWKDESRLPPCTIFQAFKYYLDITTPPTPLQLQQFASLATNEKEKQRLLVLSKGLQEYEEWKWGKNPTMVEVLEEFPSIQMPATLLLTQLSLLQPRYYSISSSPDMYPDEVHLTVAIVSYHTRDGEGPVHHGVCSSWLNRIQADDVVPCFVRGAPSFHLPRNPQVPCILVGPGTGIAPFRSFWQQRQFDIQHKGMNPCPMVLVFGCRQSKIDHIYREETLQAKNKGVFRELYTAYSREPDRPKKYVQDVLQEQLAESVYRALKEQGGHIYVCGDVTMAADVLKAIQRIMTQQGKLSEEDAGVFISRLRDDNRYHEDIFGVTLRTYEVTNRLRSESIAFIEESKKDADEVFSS

[3] = target: T3, Nitric oxide synthase 3 (Bos taurus, UniProt P29473); assay: Inhibitory concentration tested against bovine endothelial nitric oxide synthase (eNOS)
T3 sequence (P29473 whole entry): T1 sequence (whole entry)
Outline: (§1)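 NOS activity measured as enzymatic conversion of [3H]L-arginine into [3H]L-citrulline; inhibition taken as the reduction of this conversion. Both constitutive isoforms (neuronal and endothelial) were assayed, and the nNOS/eNOS selectivity was calculated from the two results.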

[4] = species on record: Rattus norvegicus; assay: Antioxidant potency of compound was assessed for their ability to inhibit [Fe2+] induced lipid peroxidation in rat brain microsomes; type: functional
[5] = species on record: Rattus norvegicus; assay: Antioxidant potency of compound was assessed for their ability to inhibit [Fe2+] induced lipid peroxidation in rat brain microsomes; Not active; type: functional
[6] = target: T2, Nitric oxide synthase 1; assay: Inhibitory concentration tested against neuronal nitric oxide synthase (nNOS ) from rat cerebellum; Not active; type: tissue-based; outline: as §1
[7] = target: T3, Nitric oxide synthase 3; assay: Inhibitory concentration tested against bovine endothelial nitric oxide synthase (eNOS); Not active; outline: as §1

Row | Compound | Selectivity ratio [1] | IC50 [2] [µM] | IC50 [3] [µM] | IC50 [4] [µM] | IC50 [6] | IC50 [7] | IC50 [5]
1 | CC(C)(C)c1cc(CCNCc2cccc(N=C(N)c3cccs3)c2)cc(C(C)(C)C)c1O |  | 1.4 | 15.5 |  |  |  | 
2 | CC(C)c1cc(CCCNCc2cccc(NC(=N)c3cccs3)c2)cc(C(C)C)c1O | 67.5 | 0.12 | 8.1 | 0.4 |  |  | 
3 | CC(C)(C)c1cc(CNCc2cccc(NC(=N)c3cccs3)c2)cc(C(C)(C)C)c1O | 9.8 | 1.6 | 15.7 | 4.9 |  |  | 
4 | CC(C)(C)c1cc(CCCNCc2cccc(NC(=N)c3cccs3)c2)cc(C(C)(C)C)c1O | 10.4 | 0.47 | 4.9 | 0.4 |  |  | 
5 | N=C(Nc1ccc(CCN)cc1)c1cccs1 | 312 | 0.08 | 25 |  |  |  | 
6 | Cl.Cl.Cl.N=C(Nc1ccc(CCNCc2cccc(Cl)c2)cc1)c1cccs1 | 60 | 0.12 | 7.2 |  |  |  | Not Active
7 | CC(C)(C)c1cc(CCNCc2cccc(NC(=N)c3cccs3)c2)cc(C(C)(C)C)c1O | 11.1 |  |  | 2.4 |  |  | 
8 | Cc1cc(C(C)(C)C)c(O)c(C(C)(C)C)c1 [BUTYLATED HYDROXYTOLUENE] |  |  |  | 32.5 | Not Active | Not Active | 

Now from value to compound, other results behind:

Row | Selectivity ratio [1] | IC50 [2] [µM] | IC50 [3] [µM] | IC50 [4] [µM] | IC50 [6] | IC50 [7] | Compound | IC50 [5]
9 | 484 | 0.05 | 24.2 |  |  |  | N=C(Nc1cccc(CN)c1)c1cccs1 | 
10 | > 5.5 | 18 | > 100 |  |  |  | N/C(=N/c1ccc(N)cc1)c1cccs1 | 
11 | 6.3 | 2.2 | 13.9 |  |  |  | N=C(Nc1ccccc1)c1cccs1 | 
12 | 195 | 0.2 | 37.1 |  |  |  | N=C(Nc1ccc(CN)cc1)c1cccs1 | 
